An excerpt weighted towards active compounds, which were near 1.5% of everything screened.
Keap1-Nrf2 PPI: inhibitors of human Keap1-Nrf2 protein-protein interaction; Q14145; Keap1 Kelch-Nrf2 peptide fluorescence polarization, 1536-well; inhibition, % at 9.4 µM; 340,000 compounds, 0.15% hits; AID 504523; in the data active = inhibition above about 12%;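 note: human Keap1 Kelch domain with fluorescein labeled Nrf2 9mer peptide probe; 0% = neutral control wells and 100% = peptide positive control; higher means more block of Keap1 binding to Nrf2 peptide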
Target sequence (Q14145 whole entry, looked up, the tested form may be a part): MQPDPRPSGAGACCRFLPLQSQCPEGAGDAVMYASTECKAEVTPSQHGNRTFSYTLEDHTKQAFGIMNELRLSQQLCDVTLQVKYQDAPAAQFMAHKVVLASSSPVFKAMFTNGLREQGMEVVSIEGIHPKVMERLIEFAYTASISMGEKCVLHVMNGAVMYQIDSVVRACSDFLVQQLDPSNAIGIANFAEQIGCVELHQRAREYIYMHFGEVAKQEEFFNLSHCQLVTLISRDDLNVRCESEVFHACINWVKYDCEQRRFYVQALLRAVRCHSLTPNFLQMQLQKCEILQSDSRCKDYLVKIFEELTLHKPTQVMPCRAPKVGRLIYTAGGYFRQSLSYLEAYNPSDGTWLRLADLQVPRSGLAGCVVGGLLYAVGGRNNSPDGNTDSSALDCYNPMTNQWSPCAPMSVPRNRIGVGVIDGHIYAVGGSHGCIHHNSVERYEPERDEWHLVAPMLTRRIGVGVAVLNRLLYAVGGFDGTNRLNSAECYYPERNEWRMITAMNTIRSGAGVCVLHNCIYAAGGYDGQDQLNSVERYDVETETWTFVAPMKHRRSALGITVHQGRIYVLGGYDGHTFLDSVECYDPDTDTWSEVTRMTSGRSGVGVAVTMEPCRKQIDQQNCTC
C-LANA FP: inhibitors of KSHV LANA C-terminal domain DNA binding. 340,000 compounds, 0.078% hits. inhibition, % at 9 µM. MBP-C-LANA/FAM-LBS DNA binding, fluorescence polarization;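 active = highest replicate inhibition at or above 60% at 9 µM, even if other replicates fall short; inactive = all replicates below 60% inhibition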;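 note: 0% = neutral control wells and 100% = 4 µM acridine orange control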
CAL PDZ FP-1: blocks peptide binding to human CAL PDZ domain; purified CAL PDZ, TMR-peptide fluorescence polarization, 1 h; 330,000 compounds, 0.02% hits; AID 504414; Q9HD26; inhibition, % at 20 µM;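 active = highest replicate inhibition of at least 40%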;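 note: plate controls were DMSO neutral control wells for no effect and unlabeled competitor peptide control wells for full effect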
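Material: tagged CAL PDZ protein CerCALP, purified; buffer or medium: sodium phosphate/NaCl buffer pH 7.4 with TCEP, IgG, Thesit; also added: fluorescent TMR peptide probe; schedule: 1 h incubation at room temperature before polarization reading; technique: fluorescence polarization from S- and P-plane intensities, G-factor corrected; control set: unlabelled peptide and DMSO controls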
CaV13 FRET inh: Primary screen for inhibitors of IQ motif and Ca2+-dependent inactivation inhibitor domain binding in CACNA1D, Förster resonance energy transfer in living cells, …; HEK cells, CFP/YFP FRET ICDI-IQ, plate reader, 10 min; percent FRET-ratio fall versus neutral wells; 340,000 compounds, 0.098% hits; inhibition, % at 12.3 µM;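 active = mean replicate inhibition of at least 30% and at least 1% of replicates passing that level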;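 note: 0% = median of the neutral control wells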
LANA-H2B inh: blocks KSHV LANA binding to histone H2A/H2B | Q9QR71 | AID 2629 | cell-free LANA-H2A/H2B peptide, fluorescence polarization | inhibition, % (test concentration not listed) | 320,000 compounds, 0.6% hits; in the data active = inhibition mostly above about 10%, no sharp cut-off; inactive = mostly below about 6.7%
CAL PDZ FP-2: inhibitors of human CAL PDZ peptide binding | Q9HD26 | purified CAL PDZ, TMR-peptide fluorescence polarization, 1 h | inhibition, % at 24.9 µM | 300,000 compounds, 0.92% hits | AID 602252;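 active = mean inhibition of at least 30% with at least half of replicates also reaching 30%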;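 note: 0% = DMSO neutral control and 100% = excess unlabeled competitor peptide PRC23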
Keap1 Kelch bind: binders of human Keap1 Kelch domain. shares compounds with Keap1-Nrf2 PPI. Keap1 Kelch thermal shift, delta Tm; hits give high values. max delta Tm, degrees C. 400 compounds, 8% hits; in the data active = max delta Tm above about 0.48 degrees C
Sypro dye melt: shifts Sypro Orange melt without protein, a false positive | shares compounds with Keap1-Nrf2 PPI | Sypro Orange dye-only thermal melt, no protein, delta Tm; top dose 26 µM | delta Tm, degrees C (concentration not given with the values) | 140 tested, under 10 active | AID 651858;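 active = at highest dose tested, delta Tm positive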
* hit, by the source's call; · = no result shown; ! = a repeat was not active.

SMILES	Keap1-Nrf2 PPI	C-LANA FP	CAL PDZ FP-1	CaV13 FRET inh	LANA-H2B inh	CAL PDZ FP-2	Keap1 Kelch bind	others
COc1cc2c3nnc(-c4ccc(F)cc4)c-3cn(Cc3ccccc3)c2cc1OC	16*	2	1	-21	9	·	-0.16	Sypro dye melt=-26
O=S(=O)(c1ccc2c(c1)CCCN2)N1CCCCC1	-3	0	0	-3	1	-5	·
COc1ccc(N=Nc2nc3cc(Br)c(Br)cc3n2C)c(OC)c1	13*	24	-2	-4	102*	-1	0.04
COCCCn1c(=NC(=O)c2ccccc2)c(C#N)cc2c(=O)n3cccc(C)c3nc21	14*	5	1	4	27*	1	0.04
O=[N+]([O-])c1cc(S(=O)(=O)N2CCOCC2)ccc1OCc1cccc(Cl)c1	0	0	-1	-3	0	-10	·
Cc1cccc(CS(=O)(=O)Cc2ccc(C(=O)NCCc3ccccc3)o2)c1	0	-1	-1	-6	-7	-6	·
COc1ccc(C2N3CC4(C)CN2CC(C)(C3)C4O)cc1 (centres undefined)	20*	2	0	-5	3	-3	-0.16
NC(=O)c1c(N)[nH]c(C(=O)c2ccccc2)c1-c1ccccc1	·	·	·	-6	·	·	·
O=C(O)c1cc(N2C(=O)C=CC2=O)cc(N2C(=O)C=CC2=O)c1	33*	98*	1	-9	·	-6	0.27	Sypro dye melt=-27
COc1ccc(N2C(=O)CCC(C(=O)N3CCCCC3)C2c2ccc(OC)c(OC)c2)cc1 (centres undefined)	-1	-1	·	-6	0	13	·
O=C(NNC(=O)c1ccc(Br)o1)c1csc(N2CCOCC2)n1	46*	27	0	-14	1	·	-0.12	Sypro dye melt=-24
Cc1ccc(-n2ncc(Br)c(Br)c2=O)cc1	-8	1	-4	·	·	-2	·
CC(C)C[C@H](NC(=O)c1ccc(Cl)cc1Cl)C(=O)N1CCC[C@H]1C(=O)NCc1ccccc1	·	·	·	-9	·	·	·
O=C(c1ccccc1)c1ccc(O)cc1O	59*	103*	-1	-6	45*	7	-0.15
O=C(c1cccc(Br)c1)N1CCN(S(=O)(=O)N2CCCCC2)CC1	4	-1	-2	-1	·	-1	·
Cc1noc(C)c1S(=O)(=O)N(C)C[C@@H]1OCc2cnnn2CCCC(=O)N([C@@H](C)CO)C[C@@H]1C	·	·	·	-6	·	·	·
CCOC(=O)C1=CCN(S(=O)(=O)c2ccc(Br)cc2)C1c1cccc(Cl)c1 (centres undefined)	·	·	·	-2	·	·	·
CSc1ccccc1OCc1cc(C(=O)N(C)CC2COCCO2)no1 (centres undefined)	-3	1	-2	-6	-3	-1	·
Cc1cccc(NC(=O)CCN2CCCCC2)c1	32*	16	1	-20	3	·	-0.1	Sypro dye melt=-26
CC(NC(=O)C(NC(=O)OCc1ccccc1)C(C)O)C(=O)OCc1ccccc1 (centres undefined)	·	·	·	-10	·	·	·
CC1Cc2cc(/C=C3/SC(N4CCC(C(N)=O)CC4)=NC3=O)ccc2O1 (centres undefined)	21*	11	-7	-4	8	·	-0.12
Cc1ccc(CN2CCN(/N=C/c3ccc(O)c(O)c3)CC2)cc1	-1	5	-2	-5	0	-2	·
CC(=O)c1ccc(-c2cnc3c(NC=O)cc(-c4ccccc4Oc4ccccc4)cn23)cc1	·	·	·	-5	·	·	·
CC(C)(C)c1cc[n+](-c2[nH]c(=O)sc2/C=N/NC([S-])=Nc2ccccc2)cc1	31*	51	0	-117	42*	·	-0.09	Sypro dye melt=-23
COC(=O)C1=C(C)N(Cc2cccc(C(F)(F)F)c2)C(=NCc2ccc(OC)cc2)NC1c1cccc(F)c1 (centres undefined)	·	·	·	-5	·	·	·
SMILES	Keap1-Nrf2 PPI	C-LANA FP	CAL PDZ FP-1	CaV13 FRET inh	LANA-H2B inh	CAL PDZ FP-2	Keap1 Kelch bind	others
Clc1ccc(-c2csc(NCC3CCCO3)n2)cc1 (centres undefined)	·	·	·	-4	·	·	·
CC(C)=CCc1c2c(c(O)c3c(=O)c4c(oc13)-c1cc(O)c(O)cc1OC4C=C(C)C)C=CC(C)(C)O2 (centres undefined)	·	·	·	·	1	·	·
Oc1ccc2nnc3c(Br)cnn3c2c1	37*	67*	-1	9	19*	-6	-0.17
O=c1c(-c2cc3ccccc3o2)[n+]([O-])c2ccccc2n1OCc1ccccn1	36*	15	-1	-5	4	-4	-0.07	Sypro dye melt=-32
C[C@H](NS(=O)(=O)c1ccc(Cl)cc1)C(=O)OCC(=O)NC(=O)Nc1ccc2c(c1)OCCO2	-4	-1	-1	-15	18	-3	·
Cc1ccc(S(=O)(=O)N2CCCCC2)cc1NC(=O)c1ccccc1Cl	31*	23	1	-15	-2	·	-0.18
Cc1ccc(C)c(N(CC(=O)N2CCCCCC2)S(C)(=O)=O)c1	4	2	-1	-22	7	·	·
CCOCCCn1c(=NC(=O)c2cccs2)c(C#N)cc2c(=O)n3cccc(C)c3nc21	13*	14	0	16	28*	·	0.24
NS(=O)(=O)c1ccc(N=Nc2c[nH]c(=O)c(O)c2)cc1	34*	68*	·	-23	2	-9	0.54*	Sypro dye melt=-26
c1ccc(-c2cn3nc4c(nc3n2)CCCC4)cc1	22*	41	0	34*	6	-3	-0.13	Sypro dye melt=-30
CCOc1cc(C2C(C#N)=C(N)OC3=C2C(=O)CC(C)(C)C3)cc([N+](=O)[O-])c1O (centres undefined)	1	0	-2	-2	-3	2	·
O=S(=O)([N-]c1nc2ccccc2nc1-[n+]1ccc(-c2ccncc2)cc1)c1ccccc1	17*	5	-2	-5	-13	-1	0	Sypro dye melt=-27
N#C/C(=C\c1ccc[nH]1)C(=O)N1CCCCC1	58*	·	-1	-5	5	·	-0.17
COc1ccccc1N(C)S(=O)(=O)c1ccc(C(=O)NCc2ccccc2CN2CCCC2)cc1	47*	30	-1	-5	·	·	-0.19
OC(c1cc(F)cc(Cl)c1)c1ncc(-c2ccc(Cl)cc2)[nH]1 (centres undefined)	·	·	·	-4	·	·	·
CNc1ccc2c3c(cccc13)C(=O)N(C)C2=O	109*	109*	3	-10	88*	-1	0
O=C1C2C3CC(C(Br)C3Br)C2C(=O)N1CC1CCCO1 (centres undefined)	-3	-1	2	-4	0	-4	·

Compound activity as filed in PubChem.
